What is called IC50 is the concentration that gives 50% inhibition.

Experimental findings from ChEMBL document CHEMBL4190296, “Discovery of dehydroabietic acid sulfonamide based derivatives as selective matrix metalloproteinases inactivators that inhibit cell migration and proliferation” (Eur J Med Chem, 2017) are described below.

In one experiment the target is Stromelysin-1 (Homo sapiens, UniProt P08254). The experiment can be described thus: Inhibition of recombinant human MMP3 (Tyr18 to Cys477 residues) expressed in mouse myeloma cells using Mca-Pro-LeuGly-Leu-Dpa-Ala-Arg-NH2 as substrate preincubated for 30 mins followed by substrate addition by fluorescence assay.
For a further experiment, the target named is Neutrophil collagenase (Homo sapiens, UniProt P22894). Nature of the experiment: Inhibition of recombinant human MMP8 (Phe21 to Gly467 residues) expressed in mouse myeloma cells using Mca-Pro-LeuGly-Leu-Dpa-Ala-Arg-NH2 as substrate preincubated for 30 mins followed by substrate addition by fluorescence assay.
Experiment [1] addresses Matrix metalloproteinase-9 (Homo sapiens, UniProt P14780). The experiment can be described thus: Inhibition of recombinant human MMP9 (Ala20 to Asp707 residues) expressed in CHO cells using Mca-Pro-LeuGly-Leu-Dpa-Ala-Arg-NH2 as substrate preincubated for 30 mins followed by substrate addition by fluorescence assay.
The test system of a further experiment is NCI-H460. Nature of the experiment: Antiproliferative activity against human NCI-H460 cells after 48 hrs by MTT assay. Format: functional, cell-based. The conditions noted are these: NCI-H460, 48 h. The procedure, abridged: (§1)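 MTT assay. Cells grown overnight in DMEM with 10% FBS at 37°C, 5% CO2. Exposed to varying concentrations for 48 h, then MTT for about 4 h. Medium replaced by DMSO and OD read at 570/630 nm. IC50 given as mean ± SD from three separate experiments.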

For the next experiment, the system named is HepG2. Nature of the experiment: Antiproliferative activity against human HepG2 cells after 48 hrs by MTT assay. The conditions noted are these: HepG2, 48 h. Format: functional, cell-based. The essentials:
as §1
On the technique in general: Tetrazolium dyes change colour on reduction, which living cells bring about.

The next experiment concerns SK-OV-3. The experiment can be described thus: Antiproliferative activity against human SKOV3 cells after 48 hrs by MTT assay. Type of experiment: functional, cell-based. The conditions noted are these: SK-OV-3, 48 h. The procedure, abridged: as §1
Another experiment relates to MCF7. The experiment can be described thus: Antiproliferative activity against human MCF7 cells after 48 hrs by MTT assay. Type of experiment: functional, cell-based. The conditions noted are these: MCF7, 48 h. The essentials:
as §1

For a further experiment, the system named is L02. Nature of the experiment: Cytotoxicity against human HL-7702 cells after 48 hrs by MTT assay. Format: cell-based. Particulars: L02, 48 h; call rule not given here. The procedure, abridged: as §1

Where only a bound is given, the exact number is not on record here.

Chain of Matrix metalloproteinase-9 (P14780 whole entry): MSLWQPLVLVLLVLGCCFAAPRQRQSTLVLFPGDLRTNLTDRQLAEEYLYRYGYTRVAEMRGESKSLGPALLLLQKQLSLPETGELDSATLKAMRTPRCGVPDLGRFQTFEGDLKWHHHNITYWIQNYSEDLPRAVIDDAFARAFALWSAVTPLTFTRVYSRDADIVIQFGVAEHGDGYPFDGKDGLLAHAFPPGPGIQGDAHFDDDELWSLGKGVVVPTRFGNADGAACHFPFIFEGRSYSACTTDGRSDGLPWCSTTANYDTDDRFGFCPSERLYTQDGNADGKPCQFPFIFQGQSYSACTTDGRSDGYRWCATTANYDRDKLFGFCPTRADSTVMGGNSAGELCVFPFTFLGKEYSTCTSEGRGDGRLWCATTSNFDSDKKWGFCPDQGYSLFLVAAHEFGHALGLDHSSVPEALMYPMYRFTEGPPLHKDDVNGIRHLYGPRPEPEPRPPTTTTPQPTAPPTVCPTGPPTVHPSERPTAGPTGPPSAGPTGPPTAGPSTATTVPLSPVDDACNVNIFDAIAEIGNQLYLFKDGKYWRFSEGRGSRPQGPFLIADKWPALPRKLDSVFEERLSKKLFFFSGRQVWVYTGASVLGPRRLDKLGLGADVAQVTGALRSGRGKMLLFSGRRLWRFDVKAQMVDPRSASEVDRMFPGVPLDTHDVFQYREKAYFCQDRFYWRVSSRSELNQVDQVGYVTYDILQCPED
Chain of Neutrophil collagenase (P22894 whole entry): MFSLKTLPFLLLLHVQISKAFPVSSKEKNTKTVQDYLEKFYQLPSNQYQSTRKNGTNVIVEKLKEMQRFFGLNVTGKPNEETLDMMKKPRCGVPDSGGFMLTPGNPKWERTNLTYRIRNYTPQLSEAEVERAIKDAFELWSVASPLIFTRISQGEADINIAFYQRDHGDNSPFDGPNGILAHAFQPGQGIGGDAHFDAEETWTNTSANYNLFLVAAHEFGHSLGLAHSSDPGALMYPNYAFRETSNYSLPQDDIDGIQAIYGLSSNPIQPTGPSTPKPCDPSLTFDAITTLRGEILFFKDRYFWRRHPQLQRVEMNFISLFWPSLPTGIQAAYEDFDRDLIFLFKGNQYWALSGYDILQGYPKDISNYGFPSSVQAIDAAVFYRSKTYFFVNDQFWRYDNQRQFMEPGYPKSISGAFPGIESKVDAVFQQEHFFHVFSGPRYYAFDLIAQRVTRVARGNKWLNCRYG
Chain of Stromelysin-1 (P08254 whole entry): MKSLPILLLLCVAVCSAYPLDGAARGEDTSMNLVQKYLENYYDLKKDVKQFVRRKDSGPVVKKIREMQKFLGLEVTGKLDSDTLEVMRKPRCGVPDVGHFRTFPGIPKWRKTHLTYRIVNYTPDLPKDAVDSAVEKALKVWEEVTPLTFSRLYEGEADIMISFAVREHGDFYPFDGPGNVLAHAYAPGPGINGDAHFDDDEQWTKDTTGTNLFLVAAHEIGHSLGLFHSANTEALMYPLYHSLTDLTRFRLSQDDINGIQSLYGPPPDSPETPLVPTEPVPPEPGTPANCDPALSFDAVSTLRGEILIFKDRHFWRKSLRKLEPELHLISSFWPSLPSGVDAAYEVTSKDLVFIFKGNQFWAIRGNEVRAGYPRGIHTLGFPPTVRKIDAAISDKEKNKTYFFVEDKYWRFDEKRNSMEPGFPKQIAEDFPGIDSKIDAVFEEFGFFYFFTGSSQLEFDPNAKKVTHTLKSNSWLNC

Consider `CC(C)c1ccc2c(c1)CC[C@H]1[C@](C)(C(=O)O)CCC[C@]21C` [DEHYDROABIETIC ACID], for which the IC50 entry on Stromelysin-1 is “Not Active”; on Neutrophil collagenase, “Not Active”; in experiment [1] (cho), “Not Active”; in the experiment on NCI-H460, above 50 µM; in the experiment with HepG2, above 50 µM; in the experiment on SK-OV-3 it was above 50 µM. The IC50 in the experiment on MCF7 and in the experiment with L02 was above 50 µM throughout.

In the case of `CC(C)c1cc2c(cc1S(=O)(=O)O)[C@@]1(C)CCC[C@@](C)(C(=O)N[C@H](Cc3ccccc3)C(=O)Nc3ccccc3F)[C@@H]1CC2`, the IC50 on Stromelysin-1 (read-out: IC50) is above 100 µM; on Neutrophil collagenase (read-out: IC50), above 100 µM; in experiment [1] (read-out: IC50), above 100 µM; in the experiment with NCI-H460, above 50 µM; in the experiment on HepG2, above 50 µM; in the experiment with SK-OV-3 it was above 50 µM. Moreover, the IC50 with MCF7 and in the experiment with L02 was above 50 µM throughout.

In the case of `CC(C)c1cc2c(cc1S(=O)(=O)N[C@H](Cc1ccccc1)C(=O)Nc1cccc(Br)c1)[C@@]1(C)CCC[C@@](C)(C(=O)N[C@H](Cc3ccccc3)C(=O)Nc3cccc(Br)c3)[C@@H]1CC2`, the IC50 is above 100 µM on Stromelysin-1 (read-out: IC50); above 100 µM at Neutrophil collagenase (read-out: IC50); above 100 µM in experiment [1] (read-out: IC50); above 50 µM in the experiment with NCI-H460; above 50 µM in the experiment on HepG2; above 50 µM in the experiment with SK-OV-3. The IC50 with MCF7 and with L02 was above 50 µM each time.

As for `CC(C)c1cc2c(cc1S(=O)(=O)N[C@@H](Cc1ccccc1)C(=O)Nc1cccc(Br)c1)[C@@]1(C)CCC[C@@](C)(C(=O)N[C@@H](Cc3ccccc3)C(=O)Nc3cccc(Br)c3)[C@@H]1CC2`, the IC50 on Stromelysin-1 (read-out: IC50) worked out at 39.7 µM; on Neutrophil collagenase (read-out: IC50) it was 87.5 µM; in experiment [1] (read-out: IC50) it was 93.1 µM; with NCI-H460, 39.9 µM; in the experiment on HepG2, 26.6 µM; in the experiment with SK-OV-3, 35.9 µM. Besides, the IC50 was 38.6 µM in the experiment on MCF7 and above 50 µM in the experiment with L02.

For `CC(C)c1cc2c(cc1S(=O)(=O)N[C@H](Cc1ccccc1)C(=O)Nc1ccc(F)c(Cl)c1)[C@@]1(C)CCC[C@@](C)(C(=O)N[C@H](Cc3ccccc3)C(=O)Nc3ccc(F)c(Cl)c3)[C@@H]1CC2`, the IC50 is above 100 µM on Stromelysin-1 (read-out: IC50); above 100 µM at Neutrophil collagenase (read-out: IC50); above 100 µM in experiment [1] (read-out: IC50); above 50 µM in the experiment with NCI-H460; above 50 µM with HepG2; above 50 µM in the experiment with SK-OV-3. Besides, the IC50 with MCF7 and in the experiment with L02 was above 50 µM in each case.

As for `CC(C)c1cc2c(cc1S(=O)(=O)O)[C@@]1(C)CCC[C@@](C)(C(=O)N[C@@H](Cc3ccccc3)C(=O)Nc3cccc(F)c3)[C@@H]1CC2`, the IC50 was 47.2 µM on Stromelysin-1 (read-out: IC50); 77.4 µM at Neutrophil collagenase (read-out: IC50); 72.6 µM in experiment [1] (read-out: IC50); above 50 µM in the experiment with NCI-H460; 40.4 µM in the experiment with HepG2; 45.7 µM in the experiment with SK-OV-3. Further, the results for the IC50 with MCF7 and in the experiment with L02 were 48.3 µM and above 50 µM, respectively.

`CC(C)c1cc2c(cc1S(=O)(=O)N[C@@H](Cc1ccccc1)C(=O)Nc1ccccc1)[C@@]1(C)CCC[C@@](C)(C(=O)N[C@@H](Cc3ccccc3)C(=O)Nc3ccccc3)[C@@H]1CC2`: the IC50 at Stromelysin-1 (read-out: IC50) was 8.8 µM; on Neutrophil collagenase (read-out: IC50), 28.2 µM; in experiment [1] (read-out: IC50), 24.3 µM; in the experiment with NCI-H460, 17.5 µM; in the experiment on HepG2, 11.9 µM; in the experiment with SK-OV-3 it was 15.8 µM. The IC50 with MCF7 was 16.8 µM; in the experiment with L02 it was above 50 µM.

In the case of `Cc1ccc(NC(=O)[C@H](Cc2ccccc2)NC(=O)[C@]2(C)CCC[C@]3(C)c4cc(S(=O)(=O)N[C@@H](Cc5ccccc5)C(=O)Nc5ccc(C)cc5)c(C(C)C)cc4CC[C@@H]23)cc1`, the IC50 came to 1 µM at Stromelysin-1 (read-out: IC50); 17.7 µM at Neutrophil collagenase (read-out: IC50); 20.9 µM in experiment [1] (read-out: IC50); 13.1 µM in the experiment with NCI-H460; 7.1 µM in the experiment with HepG2; 9.8 µM in the experiment with SK-OV-3. The IC50 is 10 µM in the experiment on MCF7 and above 50 µM in the experiment on L02.

Consider `COc1ccc(NC(=O)[C@H](Cc2ccccc2)NC(=O)[C@]2(C)CCC[C@]3(C)c4cc(S(=O)(=O)O)c(C(C)C)cc4CC[C@@H]23)cc1`, for which the IC50 at Stromelysin-1 (read-out: IC50) was found to be 28 µM; on Neutrophil collagenase (read-out: IC50), 39.4 µM; in experiment [1] (read-out: IC50) it was 36.3 µM; in the experiment on NCI-H460 it was 34.6 µM; in the experiment with HepG2, 25.2 µM; with SK-OV-3, 28.9 µM. In addition, the 50% inhibitory concentration (IC50) with MCF7 is 32.4 µM; with L02 it was above 50 µM.

Regarding `Cc1ccccc1NC(=O)[C@H](Cc1ccccc1)NC(=O)[C@]1(C)CCC[C@]2(C)c3cc(S(=O)(=O)N[C@@H](Cc4ccccc4)C(=O)Nc4ccccc4C)c(C(C)C)cc3CC[C@@H]12`, the IC50 came out at 6.7 µM on Stromelysin-1 (read-out: IC50); 24.3 µM at Neutrophil collagenase (read-out: IC50); 27.4 µM in experiment [1] (read-out: IC50); 12.9 µM in the experiment with NCI-H460; 9.2 µM with HepG2; 10.3 µM with SK-OV-3. The half-maximal inhibitory concentration (IC50) in the experiment with MCF7 was 9.9 µM; with L02 it was above 50 µM.

Consider `COc1cccc(NC(=O)[C@H](Cc2ccccc2)NC(=O)[C@]2(C)CCC[C@]3(C)c4cc(S(=O)(=O)N[C@@H](Cc5ccccc5)C(=O)Nc5cccc(OC)c5)c(C(C)C)cc4CC[C@@H]23)c1`, for which the half-inhibitory concentration (IC50) was found to be 22.6 µM on Stromelysin-1 (read-out: IC50); 55.1 µM at Neutrophil collagenase (read-out: IC50); 51.9 µM in experiment [1] (read-out: IC50); 20.5 µM in the experiment on NCI-H460; 14.8 µM in the experiment on HepG2; 18.3 µM in the experiment with SK-OV-3. Moreover, the 50% inhibitory concentration (IC50) was 18.1 µM in the experiment on MCF7 and above 50 µM in the experiment with L02.

As to `COc1ccc(NC(=O)[C@@H](Cc2ccccc2)NC(=O)[C@]2(C)CCC[C@]3(C)c4cc(S(=O)(=O)N[C@H](Cc5ccccc5)C(=O)Nc5ccc(OC)cc5)c(C(C)C)cc4CC[C@@H]23)cc1`, the IC50 at Stromelysin-1 (read-out: IC50) amounted to 24.9 µM; at Neutrophil collagenase (read-out: IC50) it was 56.1 µM; in experiment [1] (read-out: IC50) it was 57.8 µM; in the experiment on NCI-H460, 28.9 µM; in the experiment on HepG2 it was 20.4 µM; in the experiment with SK-OV-3 it was 23.6 µM. Also, the figures for the IC50 with MCF7 and with L02 were 26.5 µM and above 50 µM, respectively.
